Calls of active or inactive are those of the source. The calls are words filed in the database; no cut-off is given here.
How the values were obtained:
[1] = system: Mycolicibacterium aurum; assay: Growth inhibition of Mycobacterium aurum expressing Mycobacterium tuberculosis H37Rv kas operon in fusion Escherichia coli lacZ gene at 50 uM incubated for 12 hrs; format: functional; details: read-out: GI
[2] = system: Mycolicibacterium aurum; assay: Growth inhibition of Mycobacterium aurum expressing Mycobacterium tuberculosis H37Rv kas operon in fusion Escherichia coli lacZ gene at 100 uM incubated for 12 hrs; format: functional; details: read-out: GI
[3] = Toxicity against macrophages incubated for 48 hrs by resazurin dye reduction assay; format: cell-based, Macrophage
Method in brief: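 Macrophages from subconfluent monolayers seeded ~1 × 10^6 cells/well in RPMI-1640; compounds 100 to 12.5 µM, 48 h at 37 °C, 5% CO2; resazurin added for 4 h, fluorescence 535/590 nm read against untreated wells as % viability; CC50 taken from viability-versus-concentration plot; triplicates.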

[4] = target: Serine/threonine-protein kinase PknG (Mycobacterium tuberculosis) (UniProt P9WI73); assay: Inhibition of Mycobacterium tuberculosis recombinant PKnG expressed in Escherichia coli BL21 (DE3) cells using myelin basic protein substrate at 6.25 uM by luciferase activity based ADP-Glo-luminescent kinase assay
Sequence of Serine/threonine-protein kinase PknG (Mycobacterium tuberculosis) (P9WI73 whole entry, the tested form may be a part): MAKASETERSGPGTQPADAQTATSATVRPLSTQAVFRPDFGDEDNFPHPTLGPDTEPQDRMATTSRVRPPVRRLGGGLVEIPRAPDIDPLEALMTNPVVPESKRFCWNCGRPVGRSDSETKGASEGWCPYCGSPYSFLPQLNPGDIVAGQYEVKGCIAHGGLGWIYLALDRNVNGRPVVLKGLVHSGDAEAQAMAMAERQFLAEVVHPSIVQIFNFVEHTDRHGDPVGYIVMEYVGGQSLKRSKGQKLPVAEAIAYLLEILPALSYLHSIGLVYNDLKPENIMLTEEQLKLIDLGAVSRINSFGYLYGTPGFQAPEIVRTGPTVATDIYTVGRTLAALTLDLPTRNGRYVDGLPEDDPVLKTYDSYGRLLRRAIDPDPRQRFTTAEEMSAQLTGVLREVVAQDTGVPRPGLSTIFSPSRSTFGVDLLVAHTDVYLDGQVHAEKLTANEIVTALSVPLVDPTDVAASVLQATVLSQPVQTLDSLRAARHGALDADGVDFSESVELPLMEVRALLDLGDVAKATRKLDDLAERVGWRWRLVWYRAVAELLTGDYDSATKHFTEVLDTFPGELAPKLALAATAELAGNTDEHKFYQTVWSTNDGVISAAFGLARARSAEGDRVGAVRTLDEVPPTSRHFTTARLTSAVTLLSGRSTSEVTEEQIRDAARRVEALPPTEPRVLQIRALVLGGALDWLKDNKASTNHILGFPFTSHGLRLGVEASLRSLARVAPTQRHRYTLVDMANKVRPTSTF
Method in brief: (§1)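 6-His-PknG from M. tuberculosis genomic DNA cloned into pTriEx4, expressed in E. coli with 0.8 mM IPTG 4 h at 37 °C, purified by Ni2+-NTA then size exclusion. Compounds dissolved in DMSO; assayed with myelin basic protein substrate; ADP formed measured by ADP-Glo luminescence; AX20017 positive control; dose-response series.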

[5] = target: Serine/threonine-protein kinase PknG (Mycobacterium tuberculosis) (UniProt P9WI73); assay: Inhibition of Mycobacterium tuberculosis recombinant PKnG expressed in Escherichia coli BL21 (DE3) cells using myelin basic protein substrate at 12.5 uM by luciferase activity based ADP-Glo-luminescent kinase assay; method in brief: as §1
[6] = target: Serine/threonine-protein kinase PknG (Mycobacterium tuberculosis) (UniProt P9WI73); assay: Inhibition of Mycobacterium tuberculosis recombinant PKnG expressed in Escherichia coli BL21 (DE3) cells using myelin basic protein substrate at 50 uM by luciferase activity based ADP-Glo-luminescent kinase assay; method in brief: as §1
[7] = target: Serine/threonine-protein kinase PknG (Mycobacterium tuberculosis) (UniProt P9WI73); assay: Inhibition of Mycobacterium tuberculosis recombinant PKnG expressed in Escherichia coli BL21 (DE3) cells using myelin basic protein substrate at 100 uM by luciferase activity based ADP-Glo-luminescent kinase assay; method in brief: as §1
[8] = target: Serine/threonine-protein kinase PknG (Mycobacterium tuberculosis) (UniProt P9WI73); assay: Inhibition of Mycobacterium tuberculosis recombinant PKnG expressed in Escherichia coli BL21 (DE3) cells using myelin basic protein substrate at 3.125 uM by luciferase activity based ADP-Glo-luminescent kinase assay; method in brief: as §1
[9] = target: Serine/threonine-protein kinase PknG (Mycobacterium tuberculosis) (UniProt P9WI73); assay: Inhibition of Mycobacterium tuberculosis recombinant PKnG expressed in Escherichia coli BL21 (DE3) cells using myelin basic protein substrate at 25 uM by luciferase activity based ADP-Glo-luminescent kinase assay; method in brief: as §1
[10] = system: Mycolicibacterium aurum; assay: Inhibition of FAS2 in recombinant Mycobacterium aurum expressing Mycobacterium tuberculosis H37Rv kas operon in fusion Escherichia coli lacZ gene assessed as increase in beta-galactosidase activity at 100 uM incubated for 12 hrs by lacZ reporter gene assay
Method in brief: (§2)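 Cells washed, sonicated in PBS pH 7.2; equal Bradford-quantified protein incubated with ONPG (4 mg/ml) 30 min at 37 °C, stopped with Na2CO3, read at 410 nm. Triplicates, experiment repeated twice; isoniazid positive control.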

[11] = system: Mycolicibacterium aurum; assay: Inhibition of FAS2 in recombinant Mycobacterium aurum expressing Mycobacterium tuberculosis H37Rv kas operon in fusion Escherichia coli lacZ gene assessed as increase in beta-galactosidase activity at 50 uM incubated for 12 hrs by lacZ reporter gene assay; method in brief: as §2
[12] = system: Mycolicibacterium aurum; assay: Inhibition of FAS2 in recombinant Mycobacterium aurum expressing hsp60 promoter in fusion Escherichia coli lacZ gene assessed as increase in beta-galactosidase activity at 100 uM incubated for 12 hrs by lacZ reporter gene assay
[13] = system: Mycolicibacterium aurum; assay: Inhibition of FAS2 in recombinant Mycobacterium aurum expressing hsp60 promoter in fusion Escherichia coli lacZ gene assessed as increase in beta-galactosidase activity at 50 uM incubated for 12 hrs by lacZ reporter gene assay

Structure (SMILES)	inhibition of growth at 50 µM [1] [%]	inhibition of growth at 100 µM [2] [%]	inhibition [7] [%]	further results
CCCCCCn1cc(COc2ccc3c(c2)OC(c2ccc(C(C)C)cc2)CC3=O)nn1 (stereo unspecified)	34.1	56.4		
O=C(/C=C/c1cccc2ccccc12)c1ccc(OCc2cn(Cc3ccc(Br)cc3)nn2)cc1O	0	63.2		
Nc1nc(-c2ccc(OCc3cn(Cc4ccc(Br)cc4)nn3)cc2O)cc(-c2cccc3ccccc23)n1			34	CC50 at 48 h [3]: > 100 µM; inhibition [4]: 2%; inhibition [5]: 0%; inhibition [6]: 3%; inhibition [8]: 0%; inhibition [9]: 0%
CCCCCCn1cc(COc2ccc(-c3cc(-c4c(F)cccc4Cl)nc(N)n3)c(O)c2)nn1			11	
CCCCCCn1cc(COc2ccc(-c3cc(-c4ccc(C(C)C)cc4)nc(N)n3)c(O)c2)nn1			5	
CCCCCCn1cc(COc2ccc(C(=O)/C=C/c3cccc4ccccc34)c(O)c2)nn1	5.5	18.8		
CCCCCCn1cc(COc2ccc(C(=O)/C=C/c3ccccc3)c(O)c2)nn1	16.8	57.7		
CC(=O)c1ccc(OCc2cn(Cc3ccccc3)nn2)cc1O	23.7	75.9		inhibition [10]: inactive; inhibition [11]: inactive
CCCCCCn1cc(COc2ccc3c(c2)OC(c2ccc(Br)cc2)CC3=O)nn1 (stereo unspecified)	68.9	75.1		CC50 at 48 h [3]: 20.3 µM; inhibition [10]: Active; inhibition [11]: Active; inhibition [12]: inactive; inhibition [13]: inactive
CCCCCCn1cc(COc2ccc(C(=O)/C=C/c3ccc(Cl)cc3)c(O)c2)nn1	6.1	59		
COc1ccc(-c2cc(-c3ccc(OCc4cn(Cc5ccccc5)nn4)cc3O)nc(N)n2)cc1			43	CC50 at 48 h [3]: 42.7 µM; inhibition [4]: 0%; inhibition [5]: 10%; inhibition [6]: 43%; inhibition [8]: 6%; inhibition [9]: 9%
CCCCCCn1cc(COc2ccc(C(=O)/C=C/c3ccc(C(C)C)cc3)c(O)c2)nn1	0	31.4		
CCCCCCn1cc(COc2ccc(-c3cc(-c4ccc(Cl)cc4)nc(N)n3)c(O)c2)nn1			43	CC50 at 48 h [3]: 30.3 µM; inhibition [4]: 0%; inhibition [6]: 0%; inhibition [8]: 0%; inhibition [9]: 0%
NC(=O)C1=C(NC(=O)C2CC2)CC2=C1CCCC2				inhibition [5]: 12%; inhibition [6]: 24%; inhibition [9]: 22%
C#CCOc1ccc(-c2cc(-c3ccc(OCc4cn(CCCCCC)nn4)cc3O)nc(N)n2)cc1			17	
O=C(/C=C/c1ccc(Br)cc1)c1ccc(OCc2cn(Cc3ccc(Br)cc3)nn2)cc1O	11.6	28		
CCCCCCn1cc(COc2ccc(C(=O)/C=C/c3ccc(Br)cc3)c(O)c2)nn1	69.6	76.5		CC50 at 48 h [3]: > 100 µM; inhibition [10]: inactive; inhibition [11]: inactive
CCCCCCn1cc(COc2ccc3c(c2)OC(c2ccccc2)CC3=O)nn1 (stereo unspecified)	19	70.2		
O=C1CC(c2ccccc2)Oc2cc(OCc3cn(Cc4ccc(Br)cc4)nn3)ccc21 (stereo unspecified)	15.8	66.1		
O=C(/C=C/c1cccc2ccccc12)c1ccc(OCc2cn(Cc3ccccc3)nn2)cc1O	2.6	51.6		
CCCCCCn1cc(COc2ccc(C(=O)/C=C/c3ccc(OC)cc3)c(O)c2)nn1	6.2	44.7		
Nc1nc(-c2ccccc2)cc(-c2ccc(OCc3cn(Cc4ccccc4)nn3)cc2O)n1			29	CC50 at 48 h [3]: 76.5 µM; inhibition [4]: 4%; inhibition [5]: 18%; inhibition [6]: 37%; inhibition [8]: 5%; inhibition [9]: 14%
Nc1nc(-c2ccc(OCc3cn(Cc4ccccc4)nn3)cc2O)cc(-c2cccc3ccccc23)n1			35	CC50 at 48 h [3]: 71.3 µM; inhibition [4]: 9%; inhibition [5]: 11%; inhibition [6]: 25%; inhibition [8]: 0%; inhibition [9]: 7%

Structure (SMILES)	inhibition of growth at 50 µM [1] [%]	inhibition of growth at 100 µM [2] [%]	inhibition [7] [%]	further results
Nc1nc(-c2ccccc2)cc(-c2ccc(OCc3cn(Cc4ccc(Br)cc4)nn3)cc2O)n1			41	CC50 at 48 h [3]: > 100 µM; inhibition [5]: 0%; inhibition [6]: 17%; inhibition [9]: 9%
COc1ccc(/C=C/C(=O)c2ccc(OCc3cn(Cc4ccccc4)nn3)cc2O)cc1	25.5	68.7		
CC(C)c1ccc(-c2cc(-c3ccc(OCc4cn(Cc5ccccc5)nn4)cc3O)nc(N)n2)cc1			28	CC50 at 48 h [3]: > 100 µM; inhibition [4]: 0%; inhibition [5]: 0%; inhibition [6]: 16%; inhibition [8]: 0%; inhibition [9]: 0%
CCCCCCn1cc(COc2ccc(-c3cc(-c4ccc(OC)cc4)nc(N)n3)c(O)c2)nn1			4	
CC(C)c1ccc(/C=C/C(=O)c2ccc(OCc3cn(Cc4ccc(Br)cc4)nn3)cc2O)cc1	0	17.8		
CC(C)c1ccc(C2CC(=O)c3ccc(OCc4cn(Cc5ccc(Br)cc5)nn4)cc3O2)cc1 (stereo unspecified)	31	72.5		
O=C1CC(c2ccc(Cl)cc2)Oc2cc(OCc3cn(Cc4ccccc4)nn3)ccc21 (stereo unspecified)	46.9	79.8		
C#CCOc1ccc(C(C)=O)c(O)c1	2	35.6		
O=C(/C=C/c1c(F)cccc1Cl)c1ccc(OCc2cn(Cc3ccccc3)nn2)cc1O	17.6	74.5		
C#CCOc1ccc(/C=C/C(=O)c2ccc(OCc3cn(Cc4ccccc4)nn3)cc2O)cc1	0	22		
O=C1CC(c2ccc(Br)cc2)Oc2cc(OCc3cn(Cc4ccc(Br)cc4)nn3)ccc21 (stereo unspecified)	50	70.6		CC50 at 48 h [3]: 87.5 µM; inhibition [10]: inactive; inhibition [11]: inactive
Nc1nc(-c2ccc(Br)cc2)cc(-c2ccc(OCc3cn(Cc4ccc(Br)cc4)nn3)cc2O)n1			19	inhibition [4]: 0%; inhibition [5]: 0%; inhibition [6]: 0%; inhibition [8]: 5%; inhibition [9]: 0%
CC(C)c1ccc(-c2cc(-c3ccc(OCc4cn(Cc5ccc(Br)cc5)nn4)cc3O)nc(N)n2)cc1			5	
CCCCCCn1cc(COc2ccc(-c3cc(-c4cccc5ccccc45)nc(N)n3)c(O)c2)nn1			11	
CC(C)c1ccc(/C=C/C(=O)c2ccc(OCc3cn(Cc4ccccc4)nn3)cc2O)cc1	0	12.7		
C#CCOc1ccc(/C=C/C(=O)c2ccc(OCc3cn(CCCCCC)nn3)cc2O)cc1	39.6	56		
Nc1nc(-c2ccc(Cl)cc2)cc(-c2ccc(OCc3cn(Cc4ccccc4)nn3)cc2O)n1			53	CC50 at 48 h [3]: 66.6 µM; inhibition [4]: 5%; inhibition [5]: 5%; inhibition [8]: 4%; inhibition [9]: 19%
O=C1CC(c2ccccc2)Oc2cc(OCc3cn(Cc4ccccc4)nn3)ccc21 (stereo unspecified)	27	74.8		
Nc1nc(-c2ccc(OCc3cn(Cc4ccccc4)nn3)cc2O)cc(-c2c(F)cccc2Cl)n1			12	
O=C(/C=C/c1ccc(Cl)cc1)c1ccc(OCc2cn(Cc3ccccc3)nn2)cc1O	11.6	28		
CC(=O)c1ccc(OCc2cn(Cc3ccc(Br)cc3)nn2)cc1O	70.4	73.7		inhibition [10]: inactive; inhibition [11]: inactive
CCCCCCn1cc(COc2ccc(C(C)=O)c(O)c2)nn1	93.1	91.8		inhibition [10]: inactive; inhibition [11]: inactive
